The test system of series [1] is A 172. The experiment in a line: Antiproliferative activity against human A 172 cells assessed as reduction in cell viability incubated for 48 hrs by MTT assay. Conditions: A 172, 48 h. It is filed as functional, cell-based. Put shortly: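 MTT assay; 3000 cells/well in RPMI 1640 or DMEM with 10% FBS, seeded 24 h, then exposed 48 h to a range of concentrations in DMSO (final ≤0.1%); vehicle controls. MTT 1 mg/mL for 2 h at 37 °C, dye dissolved in DMSO, absorbance 570 nm; eight replicates; IC50 by nonlinear regression.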

Series [2] can be described thus: Toxicity in CD1 mouse assessed as decrease in body weight at 80 mg/kg/day, ip administered thrice weekly and observed at day 5 to 7. The format is organism-based. Conditions: in vivo, 72 h, time 3 day. The gist of the method:
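Male CD-1 mice, four per group, given 80 mg/kg in PBS IP three times weekly; vehicle DMSO. Mice were euthanized when toxicity signs appeared, otherwise at day 10. Body weight was recorded at first and last dosing days. Non-fasted cardiac blood was taken after euthanasia for an automated hematology analyzer.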

The target of series [3] is Heat shock protein beta-1 (Homo sapiens) (UniProt P04792). The experiment in a line: Inhibition of HSP27 in human U87 cells assessed as downregulation of androgen receptor by Western blot analysis. The format is cell-based. Conditions: dose 25-100 nM. The gist of the method:
(§1)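 Cells were treated in six-well plates (with or without MG132 where stated), then lysed in RIPA with protease inhibitors. 50 μg protein was run on 10% SDS-PAGE and transferred to PVDF. Membranes were blocked in 5% milk/TBS-T, probed with AR or AR-V7 antibodies overnight at 4 °C, and detected by chemiluminescence. Densitometry was used; n = 3.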

Series [4] shares this target. The experiment in a line: Inhibition of HSP27 in human U87 cells assessed as reduction in AR expression level at 50 to 100 nM in presence of MG132 by Western blot analysis. The format is cell-based. Conditions: dose 50-100 nM. The gist of the method: as §1
The test system of series [5] is T98G. The experiment in a line: Downregulation of PSA mRNA expression in human T98G cells at 25 nM incubated for 12 hrs by qRT-PCR analysis. It is filed as functional, cell-based. Put shortly: (§2)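 T98G and U87 cells, 2 × 10^5 per well, adhered overnight and were treated at 25 nM for 12 h. RNA was extracted with RiboZol and DNase I-treated. AR, PSA and NKX3.1 were measured by real-time PCR, normalized to 18S by 2−ΔΔCt, three replicates per cDNA.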

Series [6] relates to U-87MG ATCC. Put plainly: Downregulation of PSA mRNA expression in human U87 cells at 25 nM incubated for 12 hrs by qRT-PCR analysis. It is filed as functional, cell-based. Put shortly: as §2
Series [7] concerns the target T1, Androgen receptor (Homo sapiens) (UniProt P10275).
T1 sequence (whole entry): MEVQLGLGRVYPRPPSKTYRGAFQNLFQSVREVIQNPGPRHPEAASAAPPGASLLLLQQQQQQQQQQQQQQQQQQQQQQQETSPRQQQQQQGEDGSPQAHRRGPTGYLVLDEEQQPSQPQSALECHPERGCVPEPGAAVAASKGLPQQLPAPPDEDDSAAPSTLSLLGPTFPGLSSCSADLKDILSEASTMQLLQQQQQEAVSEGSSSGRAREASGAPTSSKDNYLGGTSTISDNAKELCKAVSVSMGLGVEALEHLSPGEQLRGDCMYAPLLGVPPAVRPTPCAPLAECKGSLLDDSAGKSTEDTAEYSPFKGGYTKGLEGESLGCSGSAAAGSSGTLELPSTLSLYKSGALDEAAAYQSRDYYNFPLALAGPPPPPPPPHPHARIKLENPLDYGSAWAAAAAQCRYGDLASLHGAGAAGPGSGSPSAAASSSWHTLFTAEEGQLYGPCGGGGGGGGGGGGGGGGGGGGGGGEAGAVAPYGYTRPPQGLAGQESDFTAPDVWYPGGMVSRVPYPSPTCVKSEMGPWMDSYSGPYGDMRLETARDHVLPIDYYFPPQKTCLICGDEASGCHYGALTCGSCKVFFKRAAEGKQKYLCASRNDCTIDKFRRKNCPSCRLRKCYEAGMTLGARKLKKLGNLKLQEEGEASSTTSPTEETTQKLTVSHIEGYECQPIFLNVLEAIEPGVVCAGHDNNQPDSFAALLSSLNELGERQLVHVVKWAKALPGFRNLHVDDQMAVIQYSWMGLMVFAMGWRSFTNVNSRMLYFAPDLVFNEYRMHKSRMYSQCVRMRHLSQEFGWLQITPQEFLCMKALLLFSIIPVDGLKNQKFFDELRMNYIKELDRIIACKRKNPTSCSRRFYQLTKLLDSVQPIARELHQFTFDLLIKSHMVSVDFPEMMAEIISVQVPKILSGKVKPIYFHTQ
Put plainly: Inhibition of AR transcriptional activity in human U87 cells assessed as reduction in AR mRNA expression at 25 nM incubated for 12 hrs by qRT-PCR analysis. The format is cell-based. Put shortly:
as §2

Series [8] deals with T1, Androgen receptor (Homo sapiens). The experiment in a line: Inhibition of AR transcriptional activity in human T98G cells assessed as reduction in AR mRNA expression at 25 nM incubated for 12 hrs by qRT-PCR analysis. It is filed as cell-based. Put shortly:
as §2

In series [9] the test system is U-87 MG. The experiment in a line: Antitumor activity against human U87 cells xenografted in NCR nude mouse assessed as reduction in tumor size at 20 mg/kg, ip administered thrice weekly for 14 days by vernier caliper method. Conditions: U-87MG ATCC, time 14.0 day. The format is functional, organism-based. The gist of the method: (§3)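 Male NCRNU nude mice, 5–6 weeks, 5 × 10^6 U87 cells in PBS injected subcutaneously into left and right flank (n = 4 mice, 8 tumors per group). Dosing began near 50 mm3: 20 mg/kg in PBS IP or oral, three times weekly for 14 days, vehicle DMSO. Calipers three times weekly, V = 2/3·d1·d2²; tumors weighed after CO2 euthanasia.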

For series [10], the target named is Heat shock protein beta-1 (Homo sapiens) (UniProt P04792). The experiment in a line: Inhibition of HSP27 in human T98G cells assessed as AR accumulation in nucleus at 100 nM incubated for 12 hrs in presence of DHT by immunofluorescence analysis. The format is cell-based. The gist of the method: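 T98G cells on coverslips, 24 h after seeding, were treated 12 h with 100 nM, DHT 10 nM, or both. Cells were fixed in 4% paraformaldehyde, permeabilized with 0.1% Triton X-100 and blocked with 1% BSA. They were stained 1 h each with AR and HSP27 primary and fluorescent secondary antibodies, with DAPI for nuclei.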

Series [11] is described as follows: Toxicity in NCR nude mouse xenografted with human U87 cells assessed as change in body weight at 20 mg/kg, po administered thrice weekly for 14 days. Conditions: in vivo, 336 h, time 14 day. It is filed as organism-based. Put shortly: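 Male NCRNU nude mice, 5–6 weeks old, were given 5 × 10^6 U87 cells in 100 μL sterile PBS, injected subcutaneously into the left and right flanks. Dosing was 20 mg/kg in PBS, three times weekly for 14 days, with a DMSO vehicle group. Body weight was recorded three times weekly. Results are mean ± SD, n = 4 mice per group.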

The subject of series [12] is U-87 MG. The experiment in a line: Antitumor activity against human U87 cells xenografted in nude mouse assessed as reduction in tumor size at 20 mg/kg, po administered thrice weekly for 14 days by vernier caliper method. Conditions: U-87MG ATCC, time 14.0 day. It is filed as functional, organism-based. Put shortly:
as §3

Series [13] has as its system U-87 MG. Put plainly: Antitumor activity against human U87 cells xenografted in nude mouse assessed as reduction in tumor weight at 20 mg/kg, ip administered thrice weekly for 14 days by vernier caliper method. It is filed as functional, organism-based. Conditions: U-87MG ATCC, time 14.0 day. Put shortly:
as §3

Series [14] deals with Heat shock protein beta-1 (Homo sapiens) (UniProt P04792). Put plainly: Inhibition of HSP27 in human U87 cells assessed as induction of AR degradation at 25 to 100 nM by Western blot analysis. It is filed as cell-based. Conditions: dose 25-100 nM. Put shortly: as §1

SMILES strings stand for the structures. The source made the active and inactive calls. No cut-off for these calls is given here.

Among the data in ChEMBL document CHEMBL4706680, “Small-Molecule HSP27 Inhibitor Abolishes Androgen Receptors in Glioblastoma” (J Med Chem, 2021) are IC50, Activity and inhibition values, retold here.

Chain of Heat shock protein beta-1 (Homo sapiens) (P04792 whole entry): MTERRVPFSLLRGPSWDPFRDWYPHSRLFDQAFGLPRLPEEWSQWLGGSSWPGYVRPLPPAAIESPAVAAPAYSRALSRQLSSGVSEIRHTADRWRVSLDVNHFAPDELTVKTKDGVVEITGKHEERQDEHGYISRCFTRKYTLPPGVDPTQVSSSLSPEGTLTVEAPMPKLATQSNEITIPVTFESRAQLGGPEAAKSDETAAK

For the compound `COc1ccc(C(=O)Nc2ccc(NS(C)(=O)=O)c(OCc3cc(OC)ccc3OC)c2)cc1`, in series [1], the concentration for half-maximal inhibition (IC50) is 6.24 nM. Also, the Activity result in [2] and in series [11] was “Non-Toxic” throughout. In addition, in series [3], the inhibition entry was “Dose-dependent effect”. The inhibition result in [4] and in series [10] was “inactive” each time. Further, the inhibition result in series [5], in series [6], in series [7], in [8] and in series [14] was “Active” in each case. For the same compound, the outcome in [9], in series [12] and in [13] was Active.
